Screening results: PubChem, Johns Hopkins Ion Channel Center
TRPC6 activator: mouse TRPC6 channel activation; Q61143; HEK293-TRPC6 membrane potential dye fluorescence; hits give high values; B-score at 10 µM; 0.13% of 310,000 active; AID 2550;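 active means B-score of the integrated fluorescence ratio above library mean plus 3 SD, and starting fluorescence ratio within library mean plus 5 SD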;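 further: higher score means more depolarization so channel activation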
TRPC4 PAM: allosteric potentiators of mouse TRPC4 channel | 0.42% of 310,000 active | AID 2227 | Q9QUQ5 | HEK293 TRPC4beta/mu-opioid, DAMGO EC20, Fluo-4 Ca2+ flux; hits give high values | B-score at 10 µM;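 active means B-score of calcium response area above 5 SD of library B-scores, with initial fluorescence ratio within 5 SD of library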;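 further: B-score of integrated fluorescence ratio over time as area under calcium response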
Target sequence (Q9QUQ5 whole entry, looked up): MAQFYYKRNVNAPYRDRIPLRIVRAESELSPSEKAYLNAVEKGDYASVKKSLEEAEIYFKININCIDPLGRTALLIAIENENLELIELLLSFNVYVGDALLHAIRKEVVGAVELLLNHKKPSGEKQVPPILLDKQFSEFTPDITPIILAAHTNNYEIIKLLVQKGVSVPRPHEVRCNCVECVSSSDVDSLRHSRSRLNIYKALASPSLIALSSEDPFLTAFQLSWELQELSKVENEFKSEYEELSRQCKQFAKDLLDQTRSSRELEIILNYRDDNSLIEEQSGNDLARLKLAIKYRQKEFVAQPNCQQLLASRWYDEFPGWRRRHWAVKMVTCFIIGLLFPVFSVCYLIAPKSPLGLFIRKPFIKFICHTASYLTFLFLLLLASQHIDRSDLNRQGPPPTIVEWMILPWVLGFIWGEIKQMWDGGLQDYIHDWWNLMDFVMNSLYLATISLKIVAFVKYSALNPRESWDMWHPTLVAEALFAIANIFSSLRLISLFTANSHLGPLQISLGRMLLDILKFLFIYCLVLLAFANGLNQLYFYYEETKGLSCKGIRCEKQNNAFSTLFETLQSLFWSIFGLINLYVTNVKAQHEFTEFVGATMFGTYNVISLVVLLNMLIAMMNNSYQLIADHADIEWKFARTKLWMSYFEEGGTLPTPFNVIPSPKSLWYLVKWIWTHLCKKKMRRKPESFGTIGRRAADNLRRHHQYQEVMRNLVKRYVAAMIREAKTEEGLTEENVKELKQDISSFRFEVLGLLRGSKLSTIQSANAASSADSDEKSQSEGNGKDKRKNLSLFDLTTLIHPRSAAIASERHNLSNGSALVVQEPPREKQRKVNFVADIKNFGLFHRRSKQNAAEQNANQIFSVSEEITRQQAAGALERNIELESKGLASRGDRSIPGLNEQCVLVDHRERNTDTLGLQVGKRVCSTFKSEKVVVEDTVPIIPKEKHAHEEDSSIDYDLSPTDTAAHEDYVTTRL
TRPC6 inhibitor: inhibitors of mouse TRPC6 channel; 1.1% of 310,000 active; HEK293-TRPC6, membrane potential dye, ACh-evoked depolarization; hits give low values; Q61143; AID 2553; B-score at 10 µM;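 active means B-score under library mean minus 3 SD, initial fluorescence not abnormally high, positive integrated signal ratio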;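 further: B-score derived from integrated fluorescence ratio over the kinetic read; more negative B-score means stronger inhibition of depolarization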
TRPC4 block: TRPC4 (mouse) channel inhibition; HEK293 TRPC4beta/mu-opioid, DAMGO-evoked Fluo4 calcium flux; hits give low values; 0.39% of 300,000 active; B-score at 10 µM;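 active means B-score over 3 SD under the library average, no early fluorescence shift, positive overall ratio signal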
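Test system – stable TRPC4beta/mu-opioid receptor HEK293 cells · Probe or stimulus – DAMGO, a submaximal dose followed by a maximal one · Dosing – one concentration per compound · Signal – Fluo4 calcium fluorescence by kinetic imaging, 5 s 1 Hz baseline · Evaluation – per-well B score of integrated baseline-normalized Fluo4 ratio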
TRPC4 agonist: TRPC4 (mouse) channel activation; HEK293 TRPC4beta/mu-opioid, Fluo4 calcium fluorescence; hits give high values; B-score at 10 µM; AID 2237; 0.49% of 310,000 active;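 active means B-score above 5 SD of library B-scores, and initial fluorescence ratio not above library mean plus 5 SD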;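 further: positive B-score marks a calcium rise read as TRPC4 activation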
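Assay system: HEK293 cells stably co-expressing mouse TRPC4beta and mu-opioid receptor / Timing: Fluo4 dye loading 45 min at room temperature, 110 s recording / Signal: Fluo4 calcium-sensitive dye fluorescence, kinetic, 1 Hz baseline / Read-out: integrated baseline-normalised fluorescence ratio, converted to per-well B score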
* marks the source's active call; other numbers are inactive results; i = inactive. This is a sample that favours compounds with a hit; in the whole collection about 2.3% have one here.

SMILES	TRPC6 activator	TRPC4 PAM	TRPC6 inhibitor	TRPC4 block	TRPC4 agonist
C/C(=N\N1CCN(C)CC1)c1ccc(OC(F)F)cc1	i	i	i	i	i
CC(=O)Nc1ccc(S(=O)(=O)NCCC(=O)N2CCc3ccccc32)cc1	i	i	i	i	i
NS(=O)(=O)c1ccc(CCNC(=O)c2cc3ccccc3oc2=O)cc1	i	i	i	i	i
CCOC(=O)CCN(c1ccccc1)S(=O)(=O)c1ccc(-c2ccc(=O)[nH]n2)s1	i	i	i	i	i
COc1ccc(C2c3c(oc4ccc(Cl)cc4c3=O)C(=O)N2CCN2CCOCC2)cc1 (stereo unspecified)	i	i	i	i	i
Cn1c2ccccc2c(=O)c2c(=O)n(-c3ccccc3)c(-c3ccc(C(C)(C)C)cc3)nc21	i	21*	i	i	i
Cc1ccc(S(=O)(=O)N2CCOc3ccccc32)c(C)c1NS(C)(=O)=O	i	i	i	i	i
Clc1ccc(-c2csc3ncnc(NCCN4CCOCC4)c23)cc1	i	i	i	-5*	i
COc1ccc(CCC(=O)Nc2cc(Cl)ccc2N2CCN(C)CC2)cc1	i	12*	i	i	i
Cc1nc(Cc2nnc(SC(C)C(=O)Nc3cccc(C#N)c3)o2)cs1 (stereo unspecified)	i	i	i	i	i
O=C(CCc1ccccc1)NNC(=S)NC(=O)c1ccccc1	i	i	i	i	150*
COC(=O)c1ccc(COC(=O)C(CCSC)NC(=O)COc2ccccc2)cc1 (stereo unspecified)	i	i	i	i	i
Cc1c(C(=O)OCC(C)(C)CN(C)C)oc2ccccc12	i	i	i	i	i
CCCn1c2ccc(F)cc2c2nnc(NN)nc21	i	11*	i	i	i
CCCC(=O)Nc1c(-c2cccc(OC)c2)c(=O)c2ccccc2n1C	i	i	i	i	i
COCCSc1nnc(NC(=O)C2CC(=O)N(CCc3ccc(F)cc3)C2)s1 (stereo unspecified)	i	i	i	i	i
CCCCn1c2ccc(F)cc2c2nnc(SCCN3CCOCC3)nc21	i	i	i	i	i
CSc1nc(NCCCN(C)C)c2c3c(sc2n1)CN(C)CC3	i	i	-7.8*	i	i
c1ccc(-c2ccc(-c3ccccn3)nn2)nc1	i	i	-11*	i	i
O=C1NC(c2ccccc2)=C(c2nc3ccccc3s2)C(c2ccccc2)N1 (stereo unspecified)	i	19*	i	i	i
O=S(=O)(c1cc(Cl)c(Cl)cc1Cl)N1CCN2CCCC2C1 (stereo unspecified)	i	i	i	i	67*
COc1ccc(CNCc2ccc3c(c2)OCO3)cc1Br	i	i	i	i	43*
c1ccn2cc(C34CC5CC(CC(C5)C3)C4)nc2c1	i	i	i	-7*	i
c1cncc(CNc2nc(-c3cccnc3)nc3ccccc23)c1	i	i	i	i	i
O=C(CCN1CCN(Cc2ccccc2)CC1)Nc1cccc(Br)c1	i	20*	i	i	i
SMILES	TRPC6 activator	TRPC4 PAM	TRPC6 inhibitor	TRPC4 block	TRPC4 agonist
CCN1CCN(c2cc(N3CCN(C(=O)c4ccco4)CC3)c3c4c(onc24)-c2ccccc2C3=O)CC1	i	i	-5.9*	i	i
O=C(/C=C/c1ccc(Cl)cc1)N(Cc1ccccc1)C1CCS(=O)(=O)C1 (stereo unspecified)	i	20*	i	i	i
CCOC(=O)C1(Cc2ccc(Cl)cc2)CCN(Cc2cn(CC)nc2C)CC1	i	i	i	-6*	68*
CC1CCCN(CCCNS(=O)(=O)c2cc(Br)cc3c2N(C(=O)C2CC2)CC3)C1 (stereo unspecified)	i	i	i	i	73*
COc1ccc2oc(C(=O)c3ccccc3)c(NC(=O)CN3CCN(C)CC3)c2c1	i	19*	-8.1*	i	51*
COc1ccc(C(=O)C2CCCN(Cc3cn(C)nc3-c3ccccc3)C2)cc1F (stereo unspecified)	i	i	i	i	i
COc1ccc(CCNCc2c(OC)ccc3ccccc23)cc1OC	i	i	i	i	i
